Shown are actives, neighbours in structure and some others; about 2.2% of the full set was active somewhere.
M18AAP inhibitor – blocks P. falciparum M18 aspartyl aminopeptidase. AID 1822. actives 1.2% (n = 290,000). recombinant PfM18AAP, H-Glu-NHMec fluorogenic cleavage. inhibition, % at 7.35 µM;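 active means inhibition above the campaign mean inhibition over all tested compounds plus 3 SD, cut at about 28% in these data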;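 further: 0% = plate median of test compound wells and 100% = 2 mM ZnCl2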
PfG6PD inh – PfG6PD (Plasmodium falciparum) enzyme inhibition | PfGluPho enzyme, NADPH resazurin-diaphorase fluorescence | actives 0.78% (n = 350,000) | inhibition, % at 20 µM;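 active means inhibition reaching at least a set limit at 20 µM in the primary screen, cut at about 59% in these data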;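 further: 0% = DMSO wells with substrate and 100% = DMSO wells lacking glucose-6-phosphate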
HKDC1 inhibitor – HKDC1 (human) hexokinase inhibition; actives 0.16% (n = 340,000); AID 493160; recombinant HKDC1, G6PDH/diaphorase resazurin coupled fluorescence; Q2TB90; inhibition, % at 20 µM;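 active means inhibition above about 35% when tested at 20 µM, limit read from the data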;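 further: plate controls were DMSO wells with enzyme for no effect and DMSO wells lacking enzyme for full effect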
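Test system: Recombinant HKDC1 (HK5) hexokinase enzyme, produced in-house | Input: HKDC1 at 5 µg/mL | Buffer or medium: Tris pH 8.0 buffer with MgCl2, Tween-20, BSA, BME | Schedule: 90 min reaction incubation at room temperature, dark | Technique: Resazurin-to-resorufin fluorescence via G6PDH and diaphorase coupling, 525/613 nm | Controls: DMSO wells with and without enzyme mix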
Neddyl block – cullin neddylation inhibition. TR-FRET cullin neddylation, biochemical. inhibition, % at 25 µM. AID 651699. actives 0.58% (n = 360,000); in the data active means inhibition above about 36%
Target sequence (P61081 whole entry, looked up): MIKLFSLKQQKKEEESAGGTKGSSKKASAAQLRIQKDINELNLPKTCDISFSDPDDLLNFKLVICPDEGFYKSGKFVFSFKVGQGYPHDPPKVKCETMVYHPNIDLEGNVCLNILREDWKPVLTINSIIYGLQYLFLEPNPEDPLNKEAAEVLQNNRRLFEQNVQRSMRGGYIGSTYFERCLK
Target sequence (Q13564 whole entry, looked up): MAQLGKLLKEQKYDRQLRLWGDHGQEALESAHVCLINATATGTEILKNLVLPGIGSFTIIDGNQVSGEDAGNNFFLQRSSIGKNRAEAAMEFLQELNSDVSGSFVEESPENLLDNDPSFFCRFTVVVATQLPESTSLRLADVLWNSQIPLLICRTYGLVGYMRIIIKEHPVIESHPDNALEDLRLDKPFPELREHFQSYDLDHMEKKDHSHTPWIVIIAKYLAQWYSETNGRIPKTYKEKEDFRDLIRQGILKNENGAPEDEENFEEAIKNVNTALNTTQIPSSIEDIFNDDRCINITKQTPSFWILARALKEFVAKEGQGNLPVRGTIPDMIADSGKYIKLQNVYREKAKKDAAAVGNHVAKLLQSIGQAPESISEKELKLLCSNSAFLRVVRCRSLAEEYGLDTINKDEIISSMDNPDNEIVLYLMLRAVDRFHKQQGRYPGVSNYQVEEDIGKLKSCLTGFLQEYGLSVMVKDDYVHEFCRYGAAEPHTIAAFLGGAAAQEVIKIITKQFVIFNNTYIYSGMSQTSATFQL
Neddyl conf – cullin neddylation inhibition, confirmation | TR-FRET cullin neddylation biochemical assay | AID 652217 | actives 13% (n = 1,800) | shares compounds with Neddyl block | calls only at 25 µM; in the data active means inhibition above about 40%;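 further: neddylation substrate is the cullin 1 ring ligase complex with SKP2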
Numbers without * were called inactive.

How did CCCOc1ccc(-c2c(C(=O)N/N=C(\C)c3ccco3)nnn2-c2nonc2N)cc1 do in these assays?
M18AAP inhibitor: 7; PfG6PD inh: -15; HKDC1 inhibitor: 0; Neddyl block: 40*; Neddyl conf: inactive

How did COc1ccc(-c2cc(C(F)(F)F)nc(-n3ccnc3)n2)cc1 do in these assays?
M18AAP inhibitor: 1; PfG6PD inh: 0; HKDC1 inhibitor: 4; Neddyl block: 45*; Neddyl conf: inactive

Results for Cn1cnc(Sc2ncnc3nc[nH]c23)c1[N+](=O)[O-] ?
M18AAP inhibitor: 3; PfG6PD inh: 61*; HKDC1 inhibitor: -8; Neddyl block: -28

Results for CCN1C(=O)c2cccc3c(S(=O)(=O)NCc4ccco4)ccc1c23 ?
M18AAP inhibitor: 13; PfG6PD inh: 43; HKDC1 inhibitor: 9; Neddyl block: 51*; Neddyl conf: inactive

Results for O=C(Nc1cccc2nsnc12)c1cccs1 ?
M18AAP inhibitor: 4; PfG6PD inh: 28; HKDC1 inhibitor: 10; Neddyl conf: inactive

How did COc1ccc(CCNC(=O)c2ccc3nc4cc(Cl)ccc4c(=O)n3c2)cc1OC do in these assays?
M18AAP inhibitor: 3; PfG6PD inh: 4; HKDC1 inhibitor: 7; Neddyl block: 39*; Neddyl conf: inactive

What do the screens show for `O=P(O)(Cc1ccccc1)Cc1ccccc1`?
M18AAP inhibitor: -1; PfG6PD inh: -10; HKDC1 inhibitor: -1; Neddyl block: 1

Results for O=c1cc(CSc2nnc(Nc3ccccc3F)s2)nc2sccn12 ?
M18AAP inhibitor: 1; PfG6PD inh: 40; HKDC1 inhibitor: -3; Neddyl block: 2

How did Cc1ccc(C(=O)Nc2nc3ccccc3c(=O)s2)cc1 do in these assays?
M18AAP inhibitor: 31*; PfG6PD inh: 27; HKDC1 inhibitor: -6; Neddyl block: inactive

Results for N#CCc1nc(C(c2ccccc2)c2ccccc2)no1 ?
M18AAP inhibitor: -5; PfG6PD inh: 21; HKDC1 inhibitor: -1; Neddyl block: 6

What do the screens show for `Cc1ccc(-n2nc(C)c(/C=N/n3c(C)n[nH]c3=S)c2Cl)cc1`?
M18AAP inhibitor: 14; PfG6PD inh: 34; HKDC1 inhibitor: -6; Neddyl block: 46*; Neddyl conf: inactive

Results for CCN(CC)c1ccc(NC(=O)Nc2cccc3ccccc23)cc1 ?
M18AAP inhibitor: 11; PfG6PD inh: 3; HKDC1 inhibitor: -2; Neddyl block: 44*; Neddyl conf: inactive

What do the screens show for `CCO[C@H]1c2c(ccc3ccc(=O)oc23)OC(C)(C)[C@H]1O`?
PfG6PD inh: 12; HKDC1 inhibitor: -7; Neddyl block: 35*; Neddyl conf: inactive

How did COc1ccc(N2CC(C(=O)Nc3nnc(SCC(=O)NCc4ccco4)s3)CC2=O)cc1 (stereo not given) do in these assays?
M18AAP inhibitor: 23; PfG6PD inh: 13; HKDC1 inhibitor: 0; Neddyl block: 2

How did O=c1ccc(/C=C/c2ccccc2)nn1Cc1ccccc1 do in these assays?
M18AAP inhibitor: 2; PfG6PD inh: 19; HKDC1 inhibitor: -5; Neddyl block: 49*; Neddyl conf: inactive

How did CCOC(=O)c1nsnc1NCCSC(=N)N do in these assays?
M18AAP inhibitor: -16; PfG6PD inh: 4; HKDC1 inhibitor: -9; Neddyl block: 40*; Neddyl conf: inactive

How did Cc1ccc(NC(=O)CCC(=O)c2ccc(Cl)s2)nc1 do in these assays?
PfG6PD inh: -5; HKDC1 inhibitor: 1; Neddyl block: -64

How did C[C@H](NC(=O)c1ncn2c1c(=O)[nH]c1ccccc12)c1ccccc1 do in these assays?
PfG6PD inh: 4; Neddyl block: 40*; Neddyl conf: active

Results for Cc1cc(C)c(S(=O)(=O)/N=C2\C=C(NS(=O)(=O)c3ccccc3)C(=O)c3ccccc32)c(C)c1 ?
M18AAP inhibitor: 3; PfG6PD inh: 1; HKDC1 inhibitor: 19; Neddyl block: -19

How did COc1ccc(-c2cc(C(=O)N3CCCCCC3)c3ccccc3n2)c(OC)c1 do in these assays?
M18AAP inhibitor: 14; PfG6PD inh: 11; HKDC1 inhibitor: 3; Neddyl block: 42*

How did O=c1[nH]c2ccccc2c2cn(-c3ccccc3)nc12 do in these assays?
M18AAP inhibitor: -4; PfG6PD inh: 64*; HKDC1 inhibitor: 15; Neddyl block: 42*; Neddyl conf: inactive

How did Cc1ccc(NC(=O)c2cc3ccccc3cc2O)cc1 do in these assays?
M18AAP inhibitor: 8; PfG6PD inh: 18; HKDC1 inhibitor: 5; Neddyl block: 43*; Neddyl conf: inactive

Results for COc1ccc(NC(=O)CSc2nnc(N)s2)cc1S(=O)(=O)N1CCCCC1 ?
PfG6PD inh: 6; HKDC1 inhibitor: 2; Neddyl block: 9

What do the screens show for `Cc1ccc(NC(=O)CNC(=O)c2cccc(C)c2)nc1`?
PfG6PD inh: 4; HKDC1 inhibitor: -4; Neddyl block: 8

Results for NC(=O)C1CCN(C(=O)c2cc3ccccc3cc2O)CC1 ?
PfG6PD inh: 22; HKDC1 inhibitor: 2; Neddyl block: 4

Results for CC(C)CN1C(=O)c2ccc(NC(=O)C3CC3)cc2C1=O ?
M18AAP inhibitor: 0; PfG6PD inh: -6; HKDC1 inhibitor: -1; Neddyl block: 41*; Neddyl conf: inactive

What do the screens show for `O=C(NCCc1ccc(Cl)cc1)C1=CC=CN2CCS(=O)(=O)N=C12`?
PfG6PD inh: 7; HKDC1 inhibitor: -3; Neddyl block: 46*; Neddyl conf: active

Results for CCN(CC)c1ccc2cc(C(N)=O)c(=O)oc2c1 ?
M18AAP inhibitor: 5; PfG6PD inh: -7; HKDC1 inhibitor: -3; Neddyl block: 48*

What do the screens show for `CN(C)c1ccc(-c2nc3ccccc3c(=O)[nH]2)cc1`?
M18AAP inhibitor: -5; PfG6PD inh: -7; HKDC1 inhibitor: 1; Neddyl block: 42*

Results for O=C(O)CCc1ccc(-c2ccc(F)cc2)n1CC1CCCO1 (stereo not given) ?
M18AAP inhibitor: -2; PfG6PD inh: -9; HKDC1 inhibitor: 2; Neddyl block: 29

Results for O=C(O)c1cc2cc(OCc3ccccc3)ccc2[nH]1 ?
M18AAP inhibitor: 6; PfG6PD inh: -22; HKDC1 inhibitor: -3; Neddyl block: 51*; Neddyl conf: inactive

Results for COc1ccc2cc(C(=O)C3CCCN(C(=O)/C=C/c4ccccn4)C3)ccc2c1 (stereo not given) ?
M18AAP inhibitor: -4; PfG6PD inh: -8; HKDC1 inhibitor: 5; Neddyl block: 53*; Neddyl conf: inactive

How did O=C(C1CC(=O)N(C2CCCC2)C1)N1CCN(c2cccc(Cl)c2)CC1 (stereo not given) do in these assays?
M18AAP inhibitor: -6; PfG6PD inh: 7; HKDC1 inhibitor: -6; Neddyl block: 0

What do the screens show for `COc1ccc(CC(=O)OCC(=O)Nc2ncc(Cl)c(C)c2Cl)cc1`?
PfG6PD inh: 7; HKDC1 inhibitor: 9; Neddyl block: 3

From PubChem
